Test results reported in publication PMC12392337 (Archives of toxicology, 2022).
Like-named read-outs stand apart in the source and are kept apart here.

Legend:
[1] = system: CYP2A6-expressing TK6 cells; experiment: Relative cytotoxicity; type: cell-based, human; conditions: for cytotoxicity at the highest concentration tested: 24 h, data not shown
[2] = system: CYP2A6-expressing TK6 cells; experiment: MultiFlow DNA damage assay, γH2A.X formation; type: cell-based, human; conditions: for BMD50 for γH2A.X induction: Bayesian benchmark dose modeling, model-averaged, CES 0.5, 24-h treatment
[3] = system: CYP2A6-expressing TK6 cells; experiment: MultiFlow DNA damage assay, nuclear P53; type: cell-based, human; conditions: 24 h; for nuclear P53 response (in words): concentrations studied; for increase in nuclear P53 vs vehicle control: 100 μM
[4] = system: CYP2A6-expressing TK6 cells; experiment: In vitro micronucleus assay; type: cell-based, human; conditions: for %MN response (in words): NDIPA and NDBA at concentrations up to 1 mM; for BMD50 for MN frequency: Bayesian benchmark dose modeling, model-averaged, CES 0.5, 24-h treatment; for genotoxic potency relative to NMPA (BMD50 estimates, both endpoints): MN and γH2A.X BMD50 in CYP2A6-expressing TK6 cells, fold weaker than NMPA
[5] = system: CYP2A6-expressing TK6 cells; experiment: Cell cycle analysis; type: cell-based, human; conditions: 24 h; for percentage of cells in G2/M phase: vehicle controls 21.6%
[6] = system: TK6 cells transduced with CYP2A6, 1A1, 2E1, and 3A4; experiment: NDBA level in cell culture medium by UPLC-MS/MS; type: in vitro ADME, human; conditions: 12.5 μM, 24 h; CYP2A6, 1A1, 2E1, and 3A4 expressed in TK6 cells
In short: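 Cells were incubated 24 h with 12.5 μM test compound; wild-type cells in medium with rat or hamster S9 served as a metabolism reference. Medium was protein-precipitated with acetonitrile, centrifuged 12,000 × g for 5 min and run on C18 UPLC at 40 °C with a water/acetonitrile gradient (0.1% formic acid). Detection was ESI+ MRM at m/z 159.1 > 57.3 (LOD 6.8 nM), expressed relative to wild-type-cell medium (100%).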

[7] = system: TK6 cells expressing CYP1A1; experiment: In vitro micronucleus assay; type: cell-based, human; conditions: without S9; positive control B(a)P at 1 μM
[8] = system: TK6 cells expressing CYP2E1; experiment: In vitro micronucleus assay; type: cell-based, human; conditions: without S9; positive control NDMA at 10 μM
[9] = system: TK6 cells expressing CYP3A4; experiment: In vitro micronucleus assay; type: cell-based, human; conditions: without S9; positive control lasiocarpine at 0.5 μM
[10] = system: human HepG2 cells overexpressing CYP2A6; experiment: MN assay in HepG2 cells; type: cell-based; conditions: Supplementary Fig. 1
[11] = system: TK6 cells expressing CYP2A6; experiment: TK and HPRT gene mutation test; type: cell-based, human; conditions: Supplementary Table 1
TK6 cells = experiment: NDBA distribution between medium and cell lysate by UPLC-MS/MS; type: in vitro ADME, human; conditions: Supplementary Fig. 2
bacteria = conditions: cited from earlier work
[12] = system: Salmonella typhimurium expressing human CYP2A6; conditions: cited from earlier work
rats = conditions: cited from earlier work
[13] = 20 °C; no reference given; cited from earlier work
[14] = system: Chinese hamster V79 cells; conditions: exogenous microsomal activation system; ref Kuroki et al. 1977; cited from earlier work
wild-type TK6 cells = experiment: MultiFlow DNA damage assay, γH2A.X formation; type: cell-based, human; conditions: positive control at 25 and 50 ng/ml

CCCCN(CCCC)N=O [NDBA, N-nitrosodibutylamine]
relative nuclei count ([1]; 1 mM, CYP2A6-expressing TK6 cells): 50% | BMD50 for γH2A.X induction [2]: could not be estimated | nuclear P53 response (in words) [3]: did not cause an increase | %MN response (in words) ([4]; 24 h): did not cause any significant increase | BMD50 for MN frequency [4]: could not be estimated | G2/M phase cell cycle arrest (in words) ([5]; 1 mM): did not cause G2/M phase cell cycle arrest | percentage of cells in G2/M phase (in words) ([5]; 1 mM): decreased | percentage of cells in the sub-G1 phase (in words) ([5]; 1 mM): significantly increased | metabolism of NDBA (amount in medium vs wild-type TK6 cells) [6]: did not efficiently metabolize NDBA | MN formation (in words) [7]: no effect | MN formation (in words) [8]: no effect | MN formation (in words) [9]: no effect | %MN frequencies (in words) [10]: did not increase %MN frequencies | TK or HPRT gene mutations (in words) [11]: did not induce TK or HPRT gene mutations | NDBA in the cell culture medium (in words) (TK6 cells): most of the NDBA remains in the cell culture medium | amount of NDBA in the cell lysate (in words) (TK6 cells): only a very limited amount of NDBA is found in the cell lysate | Ames test result (bacteria; ref Bonfanti et al. 1990): positive | Ames test result (bacteria; with metabolic activation by rodent S9, ref Inami et al. 2009): positive | mutagenicity in the Ames test with metabolic activation by CYP2A6 or CYP1A1 ([12]; ref Fujita and Kamataki 2001): mutagenic

CCN(CC)N=O [NDEA, N-nitrosodiethylamine]
cytotoxicity at the highest concentration tested ([1]; CYP2A6-expressing TK6 cells): 15–30% | γH2A.X increase over control ([2]; 6.25 μM (lowest concentration tested), 24 h): 1.5 fold | γH2A.X fluorescence signal increase over the controls ([2]; 100 μM, 24 h): 2.7 fold | increase in nuclear P53 vs vehicle control [3]: 1.7 fold | lowest observed adverse effect level (LOAEL) for nuclear P53 increase [3]: 25 µM | nuclear P53 response (in words) [3]: concentration-dependent increases | increase in %MN ([4]; 100 μM, 24 h): 2.6 fold | %MN response (in words) ([4]; 24 h): concentration-dependent increases | genotoxic potency relative to NMPA (BMD50 estimates, both endpoints) [4]: more than tenfold less genotoxic | percentage of cells in G2/M phase ([5]; 100 μM): 25.1% | G2/M phase cell cycle arrest (in words) [5]: resulted in G2/M phase cell cycle arrest | percentage of cells in S phase (in words) [5]: concurrent decrease | Ames test result (bacteria; ref Aiub et al. 2003): positive

CC(C)N(N=O)C(C)C [NDIPA, N-nitrosodiisopropylamine]
cytotoxicity ([1]; concentrations up to 1 mM, cell line not given): not cytotoxic | BMD50 for γH2A.X induction [2]: could not be estimated | nuclear P53 response (in words) [3]: did not cause an increase | %MN response (in words) ([4]; 24 h): did not cause any significant increase | BMD50 for MN frequency [4]: could not be estimated | mean tumor induction period (rats; 25 mg/kg dosing group, ref Lijinsky and Taylor 1979): 770 days | mean tumor induction period (rats; 50 mg/kg dosing group, ref Lijinsky and Taylor 1979): 430 days | carcinogenicity (rats; Sprague–Dawley rats, ref Lijinsky and Taylor 1979): weak carcinogen

CN(C)N=O [NDMA, N-nitrosodimethylamine, reference compound]
MN formation (in words) [8]: significant increases in MN formation | Ames test result (bacteria; ref Aiub et al. 2003): positive | vapor pressure [13]: > 1 mm Hg

CCN(N=O)C(C)C [NEIPA, N-nitrosoethylisopropylamine]
cytotoxicity at the highest concentration tested ([1]; CYP2A6-expressing TK6 cells): 15–30% | γH2A.X response (in words) ([2]; 24 h treatment with nitrosamine): concentration-dependent increase | increase in nuclear P53 vs vehicle control [3]: 1.5 fold | lowest observed adverse effect level (LOAEL) for nuclear P53 increase [3]: 12.5 µM | nuclear P53 response (in words) [3]: concentration-dependent increases | increase in %MN ([4]; 100 μM, 24 h): 3.6 fold | %MN response (in words) ([4]; 24 h): concentration-dependent increases | genotoxic potency relative to NMPA (BMD50 estimates, both endpoints) [4]: more than tenfold less genotoxic | percentage of cells in G2/M phase ([5]; 100 μM): 27.0% | G2/M phase cell cycle arrest (in words) [5]: resulted in G2/M phase cell cycle arrest | percentage of cells in S phase (in words) [5]: concurrent decrease

CN(CCCC(=O)O)N=O [NMBA, N-nitroso-N-methyl-4-aminobutanoic acid]
cytotoxicity at the highest concentration tested ([1]; CYP2A6-expressing TK6 cells): 15–30% | concentration producing increased γH2A.X signals ([2]; 24 h, increased signals only above this concentration): above 100 μM | nuclear P53 response (in words) [3]: did not cause an increase | %MN response (in words) ([4]; 24 h): concentration-dependent increases | genotoxic potency relative to NMPA (BMD50 estimates, both endpoints) [4]: more than 100 fold | percentage of cells in G2/M phase ([5]; 400 μM): 24.3% | G2/M phase cell cycle arrest (in words) [5]: resulted in G2/M phase cell cycle arrest | percentage of cells in S phase (in words) [5]: concurrent decrease | carcinogenicity (rats; rats, large doses in drinking water, ref Lijinsky et al. 1983): caused only bladder cancer

CN(N=O)c1ccccc1 [NMPA, N-nitrosomethylphenylamine]
cytotoxicity at the highest concentration tested ([1]; CYP2A6-expressing TK6 cells): 15–30% | γH2A.X increase over control ([2]; 0.625 μM, 24 h): 1.3 fold | BMD50 for γH2A.X induction [2]: 1.1 µM | lowest observed adverse effect level (LOAEL) for nuclear P53 increase [3]: 1.25 µM | nuclear P53 response (in words) [3]: concentration-dependent increases | increase in %MN ([4]; 2.5 μM, 24 h): 2.0 fold | %MN in treated cells relative to controls ([4]; 10 μM (highest concentration tested), 24 h): 2.8 fold | %MN response (in words) ([4]; 24 h): concentration-dependent increases | BMD50 for MN frequency [4]: 2.2 µM | percentage of cells in G2/M phase ([5]; 10 μM): 32.9% | G2/M phase cell cycle arrest (in words) [5]: resulted in G2/M phase cell cycle arrest | percentage of cells in S phase (in words) [5]: concurrent decrease | mutagenicity in a standard Ames test (bacteria; ref Koepke et al. 1990): not mutagenic | mutagenicity in Salmonella typhimurium expressing human CYP2A6 ([12]; ref Kushida et al. 2000): mutagenic | mutagenicity in V79 cells [14]: not mutagenic | carcinogenicity (rats; rats, ref Kroeger-Koepke et al. 1983): potent esophageal carcinogen | vapor pressure [13]: > 1 mm Hg

C/C=C(/C)C(=O)O[C@H]1CCN2CC=C(COC(=O)[C@@](O)([C@H](C)OC)C(C)(C)O)[C@H]12 [lasiocarpine, Lasiocarpine, reference compound]
MN formation (in words) [9]: significant increases in MN formation

CO[C@@]12[C@H](COC(N)=O)C3=C(C(=O)C(C)=C(N)C3=O)N1C[C@@H]1N[C@@H]12 [mitomycin C, reference compound]
γH2A.X response (in words) ([2]; positive control at 25 and 50 ng/ml): robust increase | γH2A.X response (in words) (wild-type TK6 cells): robust increase
